Converted amounts (≈) assume the structure as drawn.
How the values were obtained:
Format in all cases: functional
[1] = system: Mycobacteroides abscessus; test: Antimicrobial activity against Mycobacterium abscessus isolate MC879-2 at day 5 preincubated with 0.1 ug/ml erythromycin for 3 days by broth microdilution method
[2] = system: Mycobacteroides abscessus; test: Antimicrobial activity against Mycobacterium abscessus isolate MC879-2 at day 3 preincubated with 0.1 ug/ml for 3 days by broth microdilution method
[3] = system: Mycobacteroides abscessus; test: Antimicrobial activity against Mycobacterium abscessus isolate MC1448 at day 14 preincubated with 0.1 ug/ml for 3 days by broth microdilution method
How it was run: (§1)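 Clarithromycin MIC by CLSI-conforming broth microdilution. Before testing, cultures were preincubated for 3 days, either in medium alone or in clarithromycin or erythromycin (tested range 0.01–1 μg/ml). Preincubation ran for at least two generations, judged by turbidity increase. Plates were read on day 3 and on extended incubation at days 5 to 14.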

[4] = system: Mycobacteroides abscessus; test: Antimicrobial activity against Mycobacterium abscessus isolate MC879 on day 4 by broth microdilution method; details: isolate MC879, 96 h
[5] = system: Mycobacteroides abscessus; test: Antimicrobial activity against Mycobacterium abscessus isolate MC958 on day 10 by broth microdilution method; details: isolate MC958, 240 h
[6] = system: Mycobacteroides abscessus; test: Antimicrobial activity against Mycobacterium abscessus isolate MC958 on day 14 by broth microdilution method; details: isolate MC958, 336 h
[7] = system: Mycolicibacterium smegmatis; test: Antimicrobial activity against Mycobacterium smegmatis transformed with erm allele Mycobacterium abscessus isolate MC958 by broth microdilution method
[8] = system: Mycolicibacterium smegmatis; test: Antimicrobial activity against Mycobacterium smegmatis transformed with erm allele Mycobacterium abscessus isolate MAB30 preincubated with 2 ug/ml erythromycin for 20 to 24 hrs by broth microdilution method
[9] = system: Mycobacteroides abscessus; test: Antimicrobial activity against Mycobacterium abscessus isolate MC879 at day 3 by broth microdilution method; details: isolate MC879, 72 h
How it was run: (§2)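 Clarithromycin MIC by broth microdilution following CLSI guidelines. Organisms were preincubated […], for 3 days before the assay. This allowed at least two generations, judged by the rise in turbidity. The MIC was read at the stated day, with incubation extended from day 3 to as long as 14 days.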

[10] = system: Mycobacteroides abscessus; test: Antimicrobial activity against Mycobacterium abscessus isolate MC723 at day 3 by broth microdilution method; details: isolate MC723, 72 h
How it was run: (§3)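 Clarithromycin MIC by broth microdilution following CLSI guidelines. Before testing, organisms were preincubated for 3 days in medium alone or in clarithromycin or erythromycin (0.01–1 μg/ml), long enough for at least two generations judged by turbidity increase. MICs were read on day 3 and again on extended incubation out to day 14.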

[11] = system: Mycobacteroides abscessus; test: Antimicrobial activity against Mycobacterium abscessus isolate MC724 at day 5 by broth microdilution method; details: isolate MC724, 120 h; how it was run: as §2
[12] = system: Mycobacteroides abscessus; test: Antimicrobial activity against Mycobacterium abscessus isolate MC958 at day 14 by broth microdilution method; details: isolate MC958, 336 h; how it was run: as §2
[13] = system: Mycobacteroides abscessus; test: Antimicrobial activity against Mycobacterium abscessus isolate MC720 at day 3 preincubated with 0.1 ug/ml erythromycin for 3 days by broth microdilution method; how it was run: as §3
[14] = system: Mycobacteroides abscessus; test: Antimicrobial activity against Mycobacterium abscessus isolate MC879 at day 5 preincubated with 0.1 ug/ml erythromycin for 3 days by broth microdilution method
How it was run: (§4)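 Clinical M. abscessus isolates were preincubated for 3 days, either in medium alone or in clarithromycin or erythromycin at 0.01 to 1 μg/ml, allowing at least two generations of growth judged by turbidity. The clarithromycin MIC was then determined by CLSI-conforming broth microdilution, with plates read on day 3 and on extended incubation (days 5 to 14).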

[15] = system: Mycobacteroides abscessus; test: Antimicrobial activity against Mycobacterium abscessus isolate MC958 at day 5 preincubated with 0.1 ug/ml erythromycin for 3 days by broth microdilution method; how it was run: as §4
[16] = system: Mycobacteroides abscessus; test: Antimicrobial activity against Mycobacterium abscessus isolate MC1028 at day 5 by broth microdilution method; details: isolate MC1028, 120 h; how it was run: as §1
[17] = system: Mycobacteroides abscessus; test: Antimicrobial activity against Mycobacterium abscessus isolate MAB30 at day 3 preincubated with 0.1 ug/ml erythromycin for 3 days by broth microdilution method; how it was run: as §1
[18] = system: Mycobacteroides abscessus; test: Antimicrobial activity against Mycobacterium abscessus isolate MC1028 at day 5 preincubated with 0.1 ug/ml erythromycin for 3 days by broth microdilution method; how it was run: as §1
[19] = system: Mycobacteroides abscessus; test: Antimicrobial activity against Mycobacterium abscessus isolate MC1082 at day 5 preincubated with 0.1 ug/ml erythromycin for 3 days by broth microdilution method; how it was run: as §1
[20] = system: Mycobacteroides abscessus; test: Antimicrobial activity against Mycobacterium abscessus isolate MC1028 at day 14 preincubated with 0.1 ug/ml erythromycin for 3 days by broth microdilution method; how it was run: as §1
[21] = system: Mycobacteroides abscessus; test: Antimicrobial activity against Mycobacterium abscessus isolate MC720 at day 7 preincubated with 0.1 ug/ml erythromycin for 3 days by broth microdilution method; how it was run: as §3
[22] = system: Mycobacteroides abscessus; test: Antimicrobial activity against Mycobacterium abscessus isolate MC958 at day 9 preincubated with 0.1 ug/ml erythromycin for 3 days by broth microdilution method
[23] = system: Mycobacteroides abscessus; test: Antimicrobial activity against Mycobacterium abscessus isolate MC1082 at day 3 preincubated with 0.1 ug/ml for 3 days by broth microdilution method; how it was run: as §1
[24] = system: Mycobacteroides abscessus; test: Antimicrobial activity against Mycobacterium abscessus isolate MAB30 at day 5 preincubated with 0.1 ug/ml for 3 days by broth microdilution method; how it was run: as §1
[25] = system: Mycobacteroides abscessus; test: Antimicrobial activity against Mycobacterium abscessus isolate MC1028 at day 7 preincubated with 0.1 ug/ml for 3 days by broth microdilution method; how it was run: as §1
[26] = system: Mycobacteroides abscessus; test: Antimicrobial activity against Mycobacterium abscessus isolate MAB30 at day 9 preincubated with 0.1 ug/ml for 3 days by broth microdilution method; how it was run: as §1
[27] = system: Mycobacteroides abscessus; test: Antimicrobial activity against Mycobacterium abscessus isolate MC1082 at day 9 preincubated with 0.1 ug/ml for 3 days by broth microdilution method; how it was run: as §1
[28] = system: Mycobacteroides abscessus; test: Antimicrobial activity against Mycobacterium abscessus isolate MC1448 at day 3 by broth microdilution method; details: isolate MC1448, 72 h; how it was run: as §1
[29] = system: Mycobacteroides abscessus; test: Antimicrobial activity against Mycobacterium abscessus isolate MC724 at day 9 preincubated with 0.1 ug/ml erythromycin for 3 days by broth microdilution method
How it was run: (§5)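 To test inducible resistance, cultures were preincubated for 3 days in clarithromycin or erythromycin, within 0.01–1 μg/ml. The period was set so cultures passed at least two generations, judged by turbidity increase. Clarithromycin MIC was then determined by CLSI-conforming broth microdilution and read on the stated day, from day 3 up to 14.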

[30] = system: Mycobacteroides abscessus; test: Antimicrobial activity against Mycobacterium abscessus isolate MC958 at day 14 preincubated with 0.1 ug/ml erythromycin for 3 days by broth microdilution method; how it was run: as §5
[31] = system: Mycobacteroides abscessus; test: Antimicrobial activity against Mycobacterium abscessus isolate MC720 at day 3 preincubated with 0.1 ug/ml for 3 days by broth microdilution method; how it was run: as §3
[32] = system: Mycobacteroides abscessus; test: Antimicrobial activity against Mycobacterium abscessus isolate MC723 at day 3 preincubated with 0.1 ug/ml for 3 days by broth microdilution method; how it was run: as §3
[33] = system: Mycobacteroides abscessus; test: Antimicrobial activity against Mycobacterium abscessus isolate MC719 at day 5 preincubated with 0.1 ug/ml for 3 days by broth microdilution method; how it was run: as §4
[34] = system: Mycobacteroides abscessus; test: Antimicrobial activity against Mycobacterium abscessus isolate MC719 at day 7 preincubated with 0.1 ug/ml for 3 days by broth microdilution method; how it was run: as §3
[35] = system: Mycobacteroides abscessus; test: Antimicrobial activity against Mycobacterium abscessus isolate MC724 at day 7 preincubated with 0.1 ug/ml for 3 days by broth microdilution method; how it was run: as §5
[36] = system: Mycobacteroides abscessus; test: Antimicrobial activity against Mycobacterium abscessus isolate MC958 at day 9 preincubated with 0.1 ug/ml for 3 days by broth microdilution method

CC[C@H]1OC(=O)[C@H](C)[C@@H](O[C@H]2C[C@@](C)(OC)[C@@H](O)[C@H](C)O2)[C@H](C)[C@@H](O[C@@H]2O[C@H](C)C[C@H](N(C)C)[C@H]2O)[C@](C)(OC)C[C@@H](C)C(=O)[C@H](C)[C@@H](O)[C@]1(C)O [CLARITHROMYCIN]
MIC [1]: > 32 µg/mL | MIC [2]: > 32 µg/mL | MIC [3]: > 32 µg/mL | MIC [4]: ≤ 2 µg/mL | MIC [5]: 32 µg/mL (≈ 42.8 µM) | MIC [6]: 32 µg/mL (≈ 42.8 µM) | MIC [7]: 2 µg/mL (≈ 2.67 µM) | MIC [8]: ≤ 0.5 µg/mL | MIC [9]: ≤ 0.5 µg/mL | MIC [10]: ≤ 0.5 µg/mL | MIC [11]: 1 µg/mL (≈ 1.34 µM) | MIC [12]: > 32 µg/mL | MIC [13]: ≤ 0.5 µg/mL | MIC [14]: 4 µg/mL | MIC [15]: 4 µg/mL | MIC [16]: ≤ 0.5 µg/mL | MIC [17]: ≤ 0.5 µg/mL | MIC [18]: ≤ 0.5 µg/mL | MIC [19]: ≤ 0.5 µg/mL | MIC [20]: ≤ 0.5 µg/mL | MIC [21]: > 32 µg/mL | MIC [22]: > 32 µg/mL | MIC [23]: ≤ 0.5 µg/mL | MIC [24]: ≤ 0.5 µg/mL | MIC [25]: ≤ 0.5 µg/mL | MIC [26]: ≤ 0.5 µg/mL | MIC [27]: ≤ 0.5 µg/mL | MIC [28]: > 32 µg/mL | MIC [29]: > 32 µg/mL | MIC [30]: > 32 µg/mL | MIC [31]: ≤ 0.5 µg/mL | MIC [32]: ≤ 0.5 µg/mL | MIC [33]: 4 µg/mL (≈ 5.35 µM) | MIC [34]: > 32 µg/mL | MIC [35]: > 32 µg/mL | MIC [36]: > 32 µg/mL
